From ChEMBL document CHEMBL4196132, “Alkaloids with Immunosuppressive Activity from the Bark of Pausinystalia yohimbe” (J Nat Prod, 2018)
Activity calls are given as the source filed them. The rule behind the calls is not given here.

Legend:
Type in all cases: functional, cell-based
[1] = system: MCF7; test: Cytotoxicity against human MCF7 cells assessed as reduction in cell viability at 100 uM after 24 hrs by MTT assay
In short: (§1)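 Human cancer lines grown in DMEM or RPMI-1640 with 10% FBS plus penicillin–streptomycin, 5% CO2, 37 °C. MTT read-out, viable-cell percentage measured at 490 nm. Doxorubicin hydrochloride as positive control.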

[2] = system: HT-29; test: Cytotoxicity against human HT-29 cells assessed as reduction in cell viability at 100 uM after 24 hrs by MTT assay; in short: as §1
[3] = system: HeLa; test: Cytotoxicity against human HeLa cells assessed as reduction in cell viability at 100 uM after 24 hrs by MTT assay; in short: as §1
[4] = system: HepG2; test: Cytotoxicity against human HepG2 cells assessed as reduction in cell viability at 100 uM after 24 hrs by MTT assay; in short: as §1
[5] = system: B-cell line; test: Immunosuppressive activity in C57BL/6 mouse B cells assessed as inhibition of LPS-induced cell proliferation by MTT assay; conditions: C57BL/6, B-cell
In short: (§2)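 Splenocytes from male C57BL/6 mice (6–8 weeks), red cells lysed, in RPMI 1640 with 10% FBS. 5 × 10^5 cells per well, 5% CO2, 37 °C, 24 h. Stimulated with ConA 5 μg/mL (T cells) or LPS 10 μg/mL (B cells). MTT added for 4 h, pellet dissolved in DMSO, read at 490 nm. CsA and MMF as positive controls.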

[6] = system: Murine T-cell line; test: Immunosuppressive activity in C57BL/6 mouse T cells assessed as inhibition of ConA-induced cell proliferation by MTT assay; conditions: C57BL/6, T-cell; in short: as §2

How did the Activity [1] turn out when `CC[C@H]1CN2CCc3c([nH]c4ccccc34)[C@@H]2C[C@@H]1/C(=C\OC)C(=O)OC` (stereo in doubt; 13) was run?
Its Activity is “inactive”.

And the Activity [2]?
The Activity was “inactive”.

What about the Activity [3] of the same molecule?
Its Activity is “inactive”.

And the Activity [4]?
Its Activity is “inactive”.

Which results are given for `CC[C@@H]1CN2CC[C@]3(C(=O)Nc4ccccc43)[C@@H]2C[C@@H]1/C(=C\OC)C(=O)OC`?
Activity [1]: inactive; Activity [2]: inactive; Activity [3]: inactive; Activity [4]: inactive

For `C=C[C@H]1CN2CC[C@]3(C(=O)Nc4ccccc43)[C@@H]2C[C@@H]1/C(=C\OC)C(=O)OC`, which Activity [1] is on record?
The Activity was “inactive”.

What about the Activity [2] of the same molecule?
Its Activity is “inactive”.

And the Activity [3]?
Its Activity is “inactive”.

And the Activity [4]?
The Activity was “inactive”.

For `CC[C@@H]1C[N@@+]2([O-])CCc3c([nH]c4ccccc34)[C@@H]2C[C@@H]1/C(=C\OC)C(=O)OC`, which Activity [1] is on record?
The Activity was “inactive”.

What about the Activity [2] of the same molecule?
Its Activity is “inactive”.

What about the Activity [3] of the same molecule?
Its Activity is “inactive”.

And the Activity [4]?
Its Activity is “inactive”.

How did the Activity [1] turn out when `CC[C@@H]1CN2C=Cc3c([nH]c4ccccc34)C2=C2OC(=O)C(C=O)=C21` was run?
Its Activity is “inactive”.

What about the Activity [2] of the same molecule?
Its Activity is “inactive”.

What about the Activity [3] of the same molecule?
The Activity was “inactive”.

What about the Activity [4] of the same molecule?
The Activity was “inactive”.

What does the source list for `C=C[C@@H]1CN2CC[C@@]3(C(=O)Nc4ccccc43)[C@@H]2C[C@@H]1/C(=C\OC)C(=O)OC`?
Activity [1]: inactive; Activity [2]: inactive; Activity [3]: inactive; Activity [4]: inactive

How did the Activity [1] turn out when `CC[C@@H]1CN2CC[C@@]3(C(=O)Nc4ccccc43)[C@@H]2C[C@@H]1/C(=C\OC)C(=O)OC` was run?
The Activity was “inactive”.

What about the Activity [2] of the same molecule?
Its Activity is “inactive”.

And the Activity [3]?
Its Activity is “inactive”.

And the Activity [4]?
Its Activity is “inactive”.

For `CC[C@@H]1CN2CCc3c([nH]c4ccccc34)C2=C2OC(=O)C(C(=O)OC)=C21`, which Activity [1] is on record?
Its Activity is “inactive”.

And the Activity [2]?
The Activity was “inactive”.

What about the Activity [3] of the same molecule?
Its Activity is “inactive”.

And the Activity [4]?
Its Activity is “inactive”.

Which results are given for `C=C[C@H]1CN2CCc3c([nH]c4ccccc34)[C@@H]2C[C@@H]1/C(=C\OC)C(=O)OC`?
IC50 [5]: 13.5 µM; Activity [1]: inactive; Activity [2]: inactive; Activity [3]: inactive; Activity [4]: inactive; IC50 [6]: 16.8 µM

`CC[C@@H]1CN2CCc3c([nH]c4ccccc34)[C@@H]2C[C@@H]1/C(=C\OC)C(=O)OC` was tested. Which Activity [1] did it give?
Its Activity is “inactive”.

And the Activity [2]?
Its Activity is “inactive”.

What about the Activity [3] of the same molecule?
The Activity was “inactive”.

And the Activity [4]?
Its Activity is “inactive”.

What does the source list for `CC[C@H]1C[N@@+]2([O-])CCc3c([nH]c4ccccc34)[C@@H]2C[C@@H]1/C(=C\OC)C(=O)OC`?
Activity [1]: inactive; Activity [2]: inactive; Activity [3]: inactive; Activity [4]: inactive

`COC(=O)[C@H]1[C@H]2C[C@H]3c4[nH]c5ccccc5c4CCN3C[C@@H]2CC[C@@H]1O` [CORYNANTHEINE] was tested. Which IC50 [5] did it give?
Its IC50 is 40.5 µM.

And the Activity [1]?
Its Activity is “inactive”.

And the Activity [2]?
Its Activity is “inactive”.

What about the Activity [3] of the same molecule?
The Activity was “inactive”.

What about the Activity [4] of the same molecule?
Its Activity is “inactive”.

And the IC50 [6]?
Its IC50 is 27.6 µM.

With `CC[C@H]1CN2CCc3c([nH]c4ccccc34)[C@@H]2C[C@@H]1/C(=C\OC)C(=O)OC` (stereo in doubt; 14) as the molecule, how does the Activity [1] read?
The Activity was “inactive”.

What about the Activity [2] of the same molecule?
The Activity was “inactive”.

And the Activity [3]?
Its Activity is “inactive”.

What about the Activity [4] of the same molecule?
The Activity was “inactive”.

With `C=C[C@H]1C[N@+]2([O-])CCc3c([nH]c4ccccc34)[C@@H]2C[C@@H]1/C(=C\OC)C(=O)OC` as the molecule, how does the Activity [1] read?
Its Activity is “inactive”.

And the Activity [2]?
The Activity was “inactive”.

And the Activity [3]?
The Activity was “inactive”.

What about the Activity [4] of the same molecule?
Its Activity is “inactive”.

For `CC[C@@H]1C[N@+]2([O-])CCc3c([nH]c4ccccc34)[C@@H]2C[C@@H]1/C(=C\OC)C(=O)OC`, which Activity [1] is on record?
Its Activity is “inactive”.

What about the Activity [2] of the same molecule?
The Activity was “inactive”.

What about the Activity [3] of the same molecule?
Its Activity is “inactive”.

What about the Activity [4] of the same molecule?
Its Activity is “inactive”.

How did the Activity [1] turn out when `C=C[C@H]1C[N@@+]2([O-])CCc3c([nH]c4ccccc34)[C@@H]2C[C@@H]1/C(=C\OC)C(=O)OC` was run?
Its Activity is “inactive”.

And the Activity [2]?
Its Activity is “inactive”.

What about the Activity [3] of the same molecule?
The Activity was “inactive”.

What about the Activity [4] of the same molecule?
The Activity was “inactive”.
